# Published values from different studies.
# Lines come from different studies, so protocols differ.
# Target: Casein kinase I isoform delta (CSNK1D, Homo sapiens, UniProt P48730)
Structure (SMILES),read-out,mode,method,concentration,quantity,result
O=C(CSc1nc2nccnc2c(=O)n1CCc1ccccc1)Nc1nccs1,enzyme activity,inhibitor,,10 µM,inhibition,7%
CCCS(=O)(=O)Nc1ccc(F)c(C(=O)c2c[nH]c3ncc(-c4ccc(Cl)cc4)cc23)c1F,enzyme activity,inhibitor,,1 µM,inhibition,< 10%
COc1cc(Nc2cnc(C#N)c(O[C@H](C)CN(C)C)n2)ncc1-c1cnn(C)c1,enzyme activity,inhibitor,radiometric,1 µM,remaining activity,76%
CN(c1ccnc(CNc2nc(Nc3ccc4c(c3)CC(=O)N4)ncc2C(F)(F)F)n1)S(C)(=O)=O,cell-free assay,,competition with immobilised ligand,1 µM,remaining binding,100%
Cc1cnc(NC2CCOCC2)nc1-n1cnc(C(=O)NC(CN)c2cc(F)cc(Cl)c2)c1 (stereo not shown),enzyme activity,inhibitor,radiometric,1 µM,remaining activity,53%
O=C(Nc1cnn(-c2csc(C(=O)NC3COC3)c2)c1)Nc1c(F)cccc1Cl,enzyme activity,inhibitor,,5 µM,remaining activity,117%
Cc1nc(N2CC[C@@H](O)C2)ncc1-c1cc(C(F)(F)F)cc2[nH]ncc12,cell-free assay,,competition with immobilised ligand,1 µM,remaining binding,95%
O=C1NC(=O)c2cc(Nc3ccc(F)cc3)c(Nc3ccc(F)cc3)cc21,cell-free assay,,,0.5 µM,remaining signal,109%
Nc1cnc(N2CCc3cc(S(=O)(=O)Nc4c(F)cc(Cl)cc4F)cc(N4CCCC4=O)c32)nc1,cell-free assay,,competition with immobilised ligand,1 µM,remaining binding,98%
COc1cc(Cl)c(C(=O)N[C@@H](CN[C@H]2CC[C@@H](N)CC2)Cc2ccc(C#N)cc2)cc1-c1ccc(CN[C@H](C)c2ccc(C)cc2)o1,enzyme activity,inhibitor,,1 µM,remaining activity,89%
Cc1ccc(NC(=O)c2ccc(C)c(C(F)(F)F)c2)cc1C#Cc1nn(C2CCC(O)CC2)c2ncnc(N)c12 (stereo not shown),cell-free assay,,,10 µM,remaining signal,88%
CN([C@@H]1CCc2c(CC(=O)O)c3cc(S(C)(=O)=O)ccc3n2C1)S(=O)(=O)c1ccc(F)cc1,cell-free assay,,competition with immobilised ligand,1 µM,remaining binding,100%
Cc1ccc(C(=O)Nc2ccc(CN3CCN(C)CC3)c(C(F)(F)F)c2)cc1C#Cc1cnc2cccnn12,enzyme activity,,,23.5 nM,remaining activity,100%
COc1cc2ncnc(Nc3ccc(F)c(Cl)c3)c2cc1OCCCN1CCOCC1,cell-free assay,,,0.5 µM,remaining signal,90.4%
Cc1cc(NC(=O)c2cccc3cc(-c4cccc5[nH]nc(N)c45)ccc23)ccc1F,enzyme activity,inhibitor,,0.1 µM,activity vs control,96%
COc1cc2ncnc(Nc3ccc(Oc4ccccc4)cc3C)c2cc1OC,enzyme activity,inhibitor,,1 µM,inhibition,0%
FC(F)(F)Oc1cccc(-c2cnc3ccc(-c4ccncc4)nn23)c1,enzyme activity,inhibitor,radiometric,1 µM,activity vs control,100%
N#CCCc1ccc2c(c1)-c1[nH]c3ccc([N+](=O)[O-])cc3c1CC(=O)N2,cell-free assay,,,0.5 µM,remaining signal,97.4%
CC(C)(C)c1nc2c(s1)c1nc(N)ncc1c1ccc(NS(=O)(=O)c3c(F)cccc3F)c(F)c12,enzyme activity,inhibitor,radiometric,1 µM,remaining activity,79%
CS(=O)(=O)N1CCCC(NC(=O)[C@H](CCC2CCCCC2)NC(=O)c2ccc(CNC(=O)c3cnc4ccccn34)cc2)C1 (stereo partly shown),cell-free assay,,competition with immobilised ligand,0.1 µM,remaining binding,84%
COc1cc2c(N3CCN(C(=O)Nc4ccc(OC(C)C)cc4)CC3)ncnc2cc1OCCCN1CCCCC1,cell-free assay,,,0.5 µM,remaining signal,90.9%
Cc1nccc(COC(=O)N2C[C@@H]3[C@@H](CNC(=O)c4ccc5[nH]nnc5c4)[C@@H]3C2)n1,cell-free assay,,competition with immobilised ligand,1 µM,remaining binding,97%
CCN(CC)c1ccc(C2=NNC(=O)CC2C)cc1[N+](=O)[O-] (stereo not shown),enzyme activity,inhibitor,,10 µM,remaining activity,109%
CC(=O)N1CCC(c2ccc(C(=O)NC3=NCCN3)cc2C(F)(F)F)CC1,cell-free assay,,competition with immobilised ligand,1 µM,remaining binding,100%
CC/C(=N\NC(=O)NCc1cccc(O)c1)c1ccc(O)c(C)c1O,enzyme activity,inhibitor,,0.1 µM,inhibition,3.7%
